In ChEMBL document CHEMBL1268877, “Novel rhodanine derivatives induce growth inhibition followed by apoptosis” (Bioorg Med Chem Lett, 2010):
pIC50: −log10 of the molar value. Calls of active or inactive are those of the source. No cut-off for these calls is given here.

Legend:
[1] = Cytotoxicity against human 8E5 cells at 10 to 250 uM after 24 to 48 hrs by MTT assay; type: cell-based
CCRF-CEM [2] = assay: Cytotoxicity against human CEM cells after 72 hrs by trypan blue assay; type: functional, cell-based
Method in brief: (§1)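 Trypan blue exclusion on CEM T-cell leukemia cells given 10, 50, 100 or 250 µM compound (DMSO as vehicle control); live cells counted every 24 h after addition until control culture reached stationary phase; independent experiments; IC50 estimated at 48 and 72 h.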

CCRF-CEM [3] = assay: Cytotoxicity against human CEM cells at 10 to 250 uM after 24 to 48 hrs by MTT assay; type: functional, cell-based
Method in brief: (§2)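 CEM T-cell leukemia cells cultured with 10, 50, 100 and 250 µM compound (DMSO vehicle control), harvested after 24 and 48 h for MTT assay; percent viable cells calculated taking DMSO-treated cells as 100%; SD from three independent experiments.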

CCRF-CEM [4] = assay: Cytotoxicity against human CEM cells at 250 uM after 6 days by trypan blue assay; type: functional, cell-based; method in brief: as §1
CCRF-CEM [5] = assay: Cytotoxicity against human CEM cells after 6 days by trypan blue assay; type: functional, cell-based; method in brief: as §1
CCRF-CEM [6] = assay: Cytotoxicity against human CEM cells after 48 hrs by trypan blue assay; type: functional, cell-based; method in brief: as §1
CCRF-CEM [7] = assay: Cytotoxicity against human CEM cells at 10 to 250 uM by trypan blue assay; type: functional, cell-based; conditions: TDE = time-dependent effect; method in brief: as §1
CCRF-CEM [8] = assay: Cytotoxicity against human CEM cells after 24 to 72 hrs by LDH release assay; type: functional, cell-based
Method in brief: (§3)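 LDH release measured at 490 nm from CEM cells exposed to 10, 50, 100 and 250 µM compound for 24, 48 and 72 h; expressed as percent LDH release; SD from three independent experiments.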

CCRF-CEM [9] = assay: Induction of cell cycle arrest in human CEM cells assessed as accumulation at subG1 phase at 10 to 250 uM after 48 hrs by propidium iodide staining-based FACS analysis; type: functional
Method in brief: (§4)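 CEM cells treated 48 h with 10, 20, 50, 100 or 250 µM compound or DMSO vehicle, then fixed, stained with propidium iodide and analysed by flow cytometry (10,000 cells per sample); percent cells in subG1, G1, S and G2/M quantified; SD from three independent experiments.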

CCRF-CEM [10] = assay: Cytotoxicity against human CEM cells assessed as mild induction of ROS production at 20 uM after 4 hrs by H2DCFDA staining-based flow cytometry; type: functional, cell-based
Method in brief: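 CEM cells treated with 20 µM compound for 1, 2 and 4 h; ROS production quantified by flow cytometry, with unstained and dye-stained cells as references and H2O2 as positive control.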

CCRF-CEM [11] = assay: Cytotoxicity against human CEM cells at 10 uM after 24 to 48 hrs by MTT assay; type: functional, cell-based; method in brief: as §2
[12] = Cytotoxicity against human 8E5 cells at 250 uM after 24 to 48 hrs by MTT assay; type: cell-based
CCRF-CEM [13] = assay: Induction of cell cycle arrest in human CEM cells assessed as accumulation at S phase at 10 to 50 uM after 48 hrs by propidium iodide staining-based FACS analysis; type: functional; method in brief: as §4
CCRF-CEM [14] = assay: Induction of cell cycle arrest in human CEM cells assessed as decrease in accumulation at G2/M phase at 10 to 250 uM after 48 hrs by propidium iodide staining-based FACS analysis; type: functional; method in brief: as §4
CCRF-CEM [15] = assay: Cytotoxicity against human CEM cells at 10 to 250 uM by LDH release assay; type: functional, cell-based; conditions: TDE = time-dependent effect; method in brief: as §3
CCRF-CEM [16] = assay: Induction of cell cycle arrest in human CEM cells assessed as decrease in accumulation at G1 phase at 10 to 250 uM after 48 hrs by propidium iodide staining-based FACS analysis; type: functional; method in brief: as §4
CCRF-CEM [17] = assay: Antiproliferative activity against human CEM cells assessed as inhibition of [3H]thymidine incorporation at 10 to 250 uM after 24 to 48 hrs by scintillation counting; type: functional, cell-based
Method in brief: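 [3H]-thymidine added to CEM T-cell leukemia cells treated with 10, 50, 100 or 250 µM compound; radioactive counts per minute (cpm) calculated and plotted; data from independent experiments.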

CCRF-CEM [18] = assay: Induction of apoptosis in human CEM cells assessed as chromosomal DNA fragmentation at 20 uM after 72 hrs by agarose gel electrophoresis; type: functional, cell-based
Method in brief: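 Chromosomal DNA extracted from CEM cells treated with 20 µM compound and harvested at 12, 24, 36, 48 and 72 h (DMSO control), then resolved on 1% agarose gel beside a 2-log DNA ladder.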

Row | Compound | Activity [1] | pIC50 (CCRF-CEM [2]) | Activity (CCRF-CEM [3]) | Activity (CCRF-CEM [4]) | Activity (CCRF-CEM [5]) | pIC50 (CCRF-CEM [6]) | Activity (CCRF-CEM [7]) | Activity (CCRF-CEM [8]) | Activity (CCRF-CEM [9]) | Activity (CCRF-CEM [10]) | Activity (CCRF-CEM [11]) | Activity [12] | Activity (CCRF-CEM [13]) | Activity (CCRF-CEM [14]) | Activity (CCRF-CEM [15]) | Activity (CCRF-CEM [16]) | inhibition (CCRF-CEM [17]) | Activity (CCRF-CEM [18])
1 | CC(C)=C1C(=O)N(C)C(=S)N1C | Non-toxic | 4.40 | Active | Active | Dose-dependent effect | 4.15 | tde | – | – | – | – | – | – | – | – | – | – | –
2 | CCN1C(=O)C(=C(C)C)OC1=S | Non-toxic | 4.30 | Active | Active | Dose-dependent effect | 4.10 | tde | – | – | – | – | – | – | – | – | – | – | –
3 | CCN1C(=O)/C(=C\c2ccccc2)SC1=S | – | 5.22 | – | Active | Dose-dependent effect | 5.10 | tde | Dose-dependent effect | Active | Active | Active | Toxic | Active | Active | tde | Active | Active | Active
